Test results as given in ChEMBL document CHEMBL4041491, “Imidazo[1,2-a]pyrazin-8-amine core for the design of new adenosine receptor antagonists: Structural exploration to target the A3 and A2A subtypes” (Eur J Med Chem, 2017).

Columns and labels:
[1] = molecular target: T1, Adenosine receptor A3 (Homo sapiens, UniProt P0DMS8); assay: Displacement of [125I]AB-MECA from human adenosine A3 receptor expressed in CHO cell membranes after 120 mins by scintillation counting method
In short: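 hA3 CHO membranes (50 µg protein) with 0.5 nM [125I]AB-MECA in 50 mM Tris HCl, 10 mM MgCl2, 1 mM EDTA, pH 7.4, 120 min at 4 °C. Six to eight ligand concentrations, or 1 µM for percent inhibition. Nonspecific binding with 1 µM AB-MECA; GF/B filtration. Ki by Cheng–Prusoff, four assays in duplicate, means ± SEM.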

[2] = molecular target: T2, Adenosine receptor A1 (Homo sapiens) (UniProt P30542); assay: Displacement of [3H]DPCPX from human adenosine A1 receptor expressed in CHO cell membranes at 1 uM after 120 mins by scintillation counting method relative to control
T2 sequence (whole entry): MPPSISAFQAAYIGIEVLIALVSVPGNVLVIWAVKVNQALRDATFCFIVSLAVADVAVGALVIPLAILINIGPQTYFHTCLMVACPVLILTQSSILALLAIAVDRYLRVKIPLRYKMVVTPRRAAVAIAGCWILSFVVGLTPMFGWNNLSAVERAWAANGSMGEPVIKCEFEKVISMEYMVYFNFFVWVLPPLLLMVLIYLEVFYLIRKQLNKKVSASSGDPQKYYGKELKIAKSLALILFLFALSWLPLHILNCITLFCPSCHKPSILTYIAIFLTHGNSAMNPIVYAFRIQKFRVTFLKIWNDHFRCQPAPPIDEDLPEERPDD
In short: (§1)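 hA1 CHO membranes (50 µg protein) with 1 nM [3H]DPCPX in 50 mM Tris HCl pH 7.4, 120 min at 25 °C. Six to eight antagonist concentrations, or 1 µM for percent inhibition. Nonspecific binding with 1 µM DPCPX. Ki via Cheng–Prusoff, four assays in duplicate, means ± SEM.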

[3] = molecular target: T3, Adenosine receptor A2a (Homo sapiens, UniProt P29274); assay: Displacement of [3H]ZM241385 from human adenosine A2A receptor expressed in CHO cell membranes at 1 uM after 60 mins by scintillation counting method relative to control
T3 sequence (P29274 whole entry): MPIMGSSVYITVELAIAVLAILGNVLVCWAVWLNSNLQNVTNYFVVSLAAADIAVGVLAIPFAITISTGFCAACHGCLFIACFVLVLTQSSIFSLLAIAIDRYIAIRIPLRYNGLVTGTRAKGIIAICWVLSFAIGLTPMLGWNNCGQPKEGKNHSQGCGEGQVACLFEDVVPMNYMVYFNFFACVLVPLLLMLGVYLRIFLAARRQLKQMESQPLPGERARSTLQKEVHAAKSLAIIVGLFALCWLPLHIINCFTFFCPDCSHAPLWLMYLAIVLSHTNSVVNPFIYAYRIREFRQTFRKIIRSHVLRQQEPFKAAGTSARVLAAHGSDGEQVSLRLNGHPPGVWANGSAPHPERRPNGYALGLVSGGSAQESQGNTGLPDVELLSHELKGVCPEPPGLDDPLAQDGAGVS
In short: (§2)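 hA2A CHO membranes (50 µg protein) with 1 nM [3H]ZM241385 in 50 mM Tris HCl, 10 mM MgCl2, pH 7.4, 60 min at 4 °C. Six to eight antagonist concentrations, or 1 µM for percent inhibition. Nonspecific binding with 1 µM ZM241385. Ki via Cheng–Prusoff, four assays in duplicate, means ± SEM.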

[4] = molecular target: T4, Adenosine receptor A2b (Homo sapiens) (UniProt P29275); assay: Antagonist activity at human A2B receptor expressed in CHO cells assessed as inhibition of NECA-stimulated cAMP production at 1 uM by [3H]cAMP competition binding based scintillation counting method relative to control; format: functional, cell-based
T4 sequence (whole entry): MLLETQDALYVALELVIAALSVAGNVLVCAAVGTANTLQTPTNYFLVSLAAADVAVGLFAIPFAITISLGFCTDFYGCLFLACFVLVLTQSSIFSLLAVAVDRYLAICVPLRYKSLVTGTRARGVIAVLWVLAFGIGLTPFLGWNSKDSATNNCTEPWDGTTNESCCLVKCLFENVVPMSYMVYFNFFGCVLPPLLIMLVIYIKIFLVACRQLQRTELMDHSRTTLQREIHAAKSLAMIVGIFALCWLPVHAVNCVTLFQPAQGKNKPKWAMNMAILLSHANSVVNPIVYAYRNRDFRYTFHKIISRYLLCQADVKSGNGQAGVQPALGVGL
In short: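 Transfected CHO cells (1 × 10^6/assay) in buffered saline pH 7.4 with adenosine deaminase 2 IU/ml and Ro 20-1724, preincubated 10 min at 37 °C. Test compound at 1 μM against 200 nM NECA-stimulated cAMP. TCA stop, ether extraction, cAMP measured by [3H]cAMP competition binding to bovine adrenal binding protein. Result given as percent inhibition.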

[5] = molecular target: T5, Adenosine receptor A1 (Homo sapiens, UniProt P30542); assay: Displacement of [3H]DPCPX from human adenosine A1 receptor expressed in CHO cell membranes after 120 mins by scintillation counting method; in short: as §1
T5 sequence (P30542 whole entry): T2 sequence (whole entry)

[6] = molecular target: T1, Adenosine receptor A3; assay: Displacement of [125I]AB-MECA from human adenosine A3 receptor expressed in CHO cell membranes at 1 uM after 120 mins by scintillation counting method relative to control
[7] = molecular target: T1, Adenosine receptor A3; assay: Antagonist activity at human A3 receptor expressed in CHO cells assessed as inhibition of CI-IB-MECA-mediated inhibition of cAMP production by [3H]cAMP competition binding based scintillation counting method; format: cell-based
In short: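 hA3-transfected CHO cells (1 × 10^6/assay) in buffered saline pH 7.4 with adenosine deaminase and Ro 20-1724, preincubated 10 min at 37 °C. Antagonism of 100 nM Cl-IB-MECA inhibition of 1 µM forskolin-stimulated cAMP. cAMP measured by [3H]cAMP protein-binding assay. IC50 by sigmoid nonlinear regression, four independent experiments in triplicate, means ± SEM.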

[8] = molecular target: T6, Adenosine receptor A3 (Rattus norvegicus) (UniProt P28647); assay: Displacement of [125I]AB-MECA from rat adenosine A3 receptor expressed in HEK293 cell membranes at 1 uM after 120 mins by scintillation counting method relative to control
T6 sequence (whole entry): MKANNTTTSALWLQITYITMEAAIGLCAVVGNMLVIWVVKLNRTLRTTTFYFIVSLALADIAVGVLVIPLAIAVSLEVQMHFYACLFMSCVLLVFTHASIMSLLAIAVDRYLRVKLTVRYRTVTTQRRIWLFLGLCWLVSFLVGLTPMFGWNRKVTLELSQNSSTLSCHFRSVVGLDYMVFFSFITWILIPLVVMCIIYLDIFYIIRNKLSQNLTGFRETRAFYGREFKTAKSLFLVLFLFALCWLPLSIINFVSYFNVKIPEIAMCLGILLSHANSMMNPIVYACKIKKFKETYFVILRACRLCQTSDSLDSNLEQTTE
In short: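 rA3 receptor in HEK293 membranes (10 μg protein), 0.5 nM [125I]AB-MECA, 50 mM Tris–HCl, 10 mM MgCl2, 1 mM EDTA, pH 7.4, 120 min at 25 °C. Nonspecific binding with 1 μM AB-MECA; filtration and scintillation counting. Percent inhibition of specific binding at 1 µM.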

[9] = molecular target: T3, Adenosine receptor A2a; assay: Displacement of [3H]ZM241385 from human adenosine A2A receptor expressed in CHO cell membranes after 60 mins by scintillation counting method; in short: as §2

T1 sequence (P0DMS8 whole entry, looked up): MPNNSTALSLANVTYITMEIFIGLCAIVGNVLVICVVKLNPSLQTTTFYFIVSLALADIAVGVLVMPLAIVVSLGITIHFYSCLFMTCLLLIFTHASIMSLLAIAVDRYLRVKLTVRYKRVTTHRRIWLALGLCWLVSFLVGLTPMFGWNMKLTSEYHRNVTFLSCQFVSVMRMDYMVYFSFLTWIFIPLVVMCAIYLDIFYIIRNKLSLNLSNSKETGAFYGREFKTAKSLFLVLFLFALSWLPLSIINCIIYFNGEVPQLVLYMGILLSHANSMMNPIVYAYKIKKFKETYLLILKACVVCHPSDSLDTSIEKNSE

| Compound | Ki [1] | inhibition [2] | inhibition [3] | inhibition [4] | Ki [5] | inhibition [6] | IC50 [7] | inhibition [8] | Ki [9] |
| --- | --- | --- | --- | --- | --- | --- | --- | --- | --- |
| O=C(Nc1nc(-c2ccccc2)cn2cc(-c3ccccc3)nc12)c1ccc(Cl)cc1 | 156 nM | 1% | 1% | 1% | – | – | – | – | – |
| Cc1ccc(C(=O)Nc2nc(-c3ccccc3)cn3cc(-c4ccccc4)nc23)cc1 | 223 nM | 1% | 1% | 3% | – | – | – | – | – |
| Nc1nc(Br)cn2cc(-c3ccccc3)nc12 | – | – | 18% | 40% | 420 nM | 14% | – | – | – |
| Nc1nc(-c2cccc(NC(=O)Cc3ccccc3)c2)cn2cc(-c3ccccc3)nc12 | – | 37% | 33% | 7% | – | 8% | – | – | – |
| O=C(Nc1nccn2cc(-c3ccccc3)nc12)c1ccccc1 | 52 nM | 18% | 1% | 2% | – | – | 163 nM | 2% | – |
| Nc1nc(-c2ccc(OCc3ccccc3)cc2)cn2cc(-c3ccccc3)nc12 | – | 10% | 1% | 4% | – | 1% | – | – | – |
| COc1ccc(-c2cn3cc(-c4ccccc4)nc(N)c3n2)cc1 | – | – | 1% | 1% | 524 nM | 27% | – | – | – |
| Nc1nc(-c2ccco2)cn2cc(-c3ccco3)nc12 | – | – | – | 30% | 316 nM | 38% | – | – | 854 nM |
| COc1ccc(-c2cn3ccnc(N)c3n2)cc1 | – | 1% | 1% | 1% | – | 1% | – | – | – |
| O=C(Nc1nc(-c2ccccc2)cn2cc(-c3ccccc3)nc12)c1ccccc1 | 82 nM | 1% | 1% | 1% | – | – | 235 nM | 2% | – |
| O=C(c1ccccc1)N(C(=O)c1ccccc1)c1nccn2cc(-c3ccccc3)nc12 | 64 nM | 4% | 5% | 3% | – | – | 187 nM | 1% | – |
| Nc1nc(-c2cccc(C(=O)O)c2)cn2cc(-c3ccccc3)nc12 | – | 7% | 9% | 3% | – | 1% | – | – | – |
| O=C(Nc1nc(-c2ccccc2)cn2cc(-c3ccccc3)nc12)c1cccs1 | 185 nM | 5% | 1% | 4% | – | – | – | – | – |
| COc1ccc(-c2cn3cc(-c4ccccc4)nc(NC(=O)c4ccccc4)c3n2)cc1 | 312 nM | 3% | 1% | 1% | – | – | – | – | – |
| O=C(Nc1nc(-c2ccccc2)cn2cc(-c3ccccc3)nc12)c1ccc(F)cc1 | 38 nM | 1% | 1% | 2% | – | – | – | – | – |
| O=C(Nc1nccn2cc(-c3ccccc3)nc12)C(c1ccccc1)c1ccccc1 | 245 nM | 32% | 1% | 25% | – | – | – | – | – |
| COc1ccc(-c2cn3cc(-c4ccccc4)nc3c(N)n2)cc1 | – | 20% | 23% | 16% | – | 23% | – | – | – |

| Compound | Ki [1] | inhibition [2] | inhibition [3] | inhibition [4] | Ki [5] | inhibition [6] | IC50 [7] | inhibition [8] | Ki [9] |
| --- | --- | --- | --- | --- | --- | --- | --- | --- | --- |
| Nc1nc(-c2ccc(Cl)cc2)cn2cc(-c3ccccc3)nc12 | – | 3% | 1% | 2% | – | 1% | – | – | – |
| O=C(Nc1nccn2cc(-c3ccccc3)nc12)c1ccco1 | – | 25% | 34% | 19% | – | 40% | – | – | – |
| O=C(Nc1nc(-c2ccccc2)cn2cc(-c3ccccc3)nc12)c1ccco1 | 67 nM | 10% | 1% | 2% | – | – | – | – | – |
| O=C(c1ccc(F)cc1)N(C(=O)c1ccc(F)cc1)c1nc(-c2ccccc2)cn2cc(-c3ccccc3)nc12 | – | 1% | 1% | 3% | – | 31% | – | – | – |
| COc1cccc(-c2cn3cc(-c4ccccc4)nc3c(N)n2)c1 | – | 37% | 24% | 30% | – | 21% | – | – | – |
| COc1ccc(-c2cn3ccnc(NC(=O)c4ccccc4)c3n2)cc1 | 121 nM | 1% | 1% | 1% | – | – | – | – | – |
| COc1ccc(-c2cn3cc(Br)nc(N)c3n2)cc1 | – | 29% | 11% | 27% | – | 24% | – | – | – |
| Nc1nccn2cc(-c3ccco3)nc12 | – | 21% | 12% | 1% | – | 5% | – | – | – |
| COc1ccc(C(=O)Nc2nc(-c3ccccc3)cn3cc(-c4ccccc4)nc23)cc1 | 25 nM | 6% | 8% | 1% | – | – | 73 nM | 1% | – |
| O=C(Nc1ccccc1)Nc1nccn2cc(-c3ccccc3)nc12 | – | 1% | 1% | 1% | – | 6% | – | – | – |
| Nc1nccn2cc(-c3ccccc3)nc12 | – | 30% | 13% | 30% | – | 12% | – | – | – |
| O=C(Nc1nccn2cc(-c3ccco3)nc12)c1ccccc1 | – | 7% | 1% | 1% | – | 22% | – | – | – |
| COc1ccc(C(=O)Nc2nccn3cc(-c4ccccc4)nc23)cc1 | 162 nM | 1% | 3% | 1% | – | – | – | – | – |
| O=C(Cc1ccccc1)Nc1nccn2cc(-c3ccccc3)nc12 | 524 nM | 46% | 37% | 15% | – | – | – | – | – |
| Nc1nc(-c2ccco2)cn2cc(-c3ccccc3)nc12 | – | 28% | 38% | 13% | – | 20% | – | – | – |
| Cc1ccc(C(=O)Nc2nccn3cc(-c4ccccc4)nc23)cc1 | – | 26% | 21% | 10% | – | 45% | – | – | – |
| O=C(Nc1nccn2cc(-c3ccccc3)nc12)c1cccnc1 | – | 24% | 13% | 22% | – | 42% | – | – | – |
